The values that follow come from ChEMBL document CHEMBL2331304, “N1,N3-disubstituted uracils as nonnucleoside inhibitors of HIV-1 reverse transcriptase” (Bioorg Med Chem, 2013).

One series concerns Human respirovirus 3. Nature of the series: Antiviral activity against Parainfluenza virus 3. The series is classed as functional, organism-based.
For series [1], the system named is Mammalian orthoreovirus 1. Nature of the series: Antiviral activity against Reovirus 1. The series is classed as functional, organism-based.
The subject of series [2] is Human immunodeficiency virus 1. Description: Antiviral activity against HIV1 3B infected in human MT4 cells assessed as inhibition of virus-induced cytopathic effect after 4 days by MTT assay. The series is classed as functional, organism-based. Conditions: Human immunodeficiency virus 1, 3B, MT4, 96 h. In outline: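 HIV-1 in MT-4 cells at 1 × 10^5 cells/ml, infected at MOI 0.02 (virus stock titrated as CCID50), then plated immediately onto varying compound concentrations. After 4 days at 37 °C, viable cells counted by MTT.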
Background: Protection from cytopathic effect is a common read-out in antiviral testing.

Another series deals with Human alphaherpesvirus 1. Description: Antiviral activity against Human herpesvirus 1. In kind it is functional, organism-based. In outline: (§1)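 Confluent HEL, Vero, HeLa or MDCK monolayers (cell type per virus not specified) were inoculated with 100 CCID50 of virus, with a range of compound concentrations. Strains were HSV-1 KOS and TK− ACV-resistant KOS, HSV-2 Lyons and G, and HCMV AD-169 and Davis. Cytopathicity or plaques were scored once complete in untreated infected controls.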

For the next series, the system named is Punta Toro virus. Description: Antiviral activity against Punta Toro virus. The series is classed as functional, organism-based.
The next series concerns Feline coronavirus. Description: Antiviral activity against Feline coronavirus. The series is classed as functional, organism-based.
The subject of a further series is Human alphaherpesvirus 3. Description: Antiviral activity against Varicella zoster virus. In kind it is functional, organism-based. In a few lines: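 VZV strain Oka and the TK− strain 07-1 were inoculated at 20 PFU onto confluent cell monolayers in the presence of varying compound concentrations. Plaque formation was recorded once complete in untreated infected controls.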

Series [3] has as its system Influenza A virus. Nature of the series: Antiviral activity against Influenza A virus H3N2. The series is classed as functional, organism-based.
Series [4] deals with Vesicular stomatitis virus. Nature of the series: Antiviral activity against Vesicular stomatitis virus. The series is classed as functional, organism-based.
Another series has as its system MT4. Nature of the series: Cytotoxicity against human MT4 cells after 4 days by MTT assay. In kind it is cell-based. Conditions: mt4, 96 h. (In general: Tetrazolium dyes change colour on reduction, which living cells bring about.)
Another series concerns Vaccinia virus. Description: Antiviral activity against Vaccinia virus. In kind it is functional, organism-based. Conditions: Orthopoxvirus vaccinia.
The test system of series [5] is Respiratory syncytial virus. Nature of the series: Antiviral activity against Respiratory syncytial virus. In kind it is functional, organism-based.
Another series has as its system Human alphaherpesvirus 2. Description: Antiviral activity against Human herpesvirus 2. The series is classed as functional, organism-based. In a few lines:
as §1

For another series, the system named is Coxsackievirus B4. Nature of the series: Antiviral activity against Coxsackievirus B4. In kind it is functional, organism-based.
Series [6] deals with Influenza A virus. Nature of the series: Antiviral activity against Influenza A virus H1N1. The series is classed as functional, organism-based.
The test system of another series is Sindbis virus. Description: Antiviral activity against Sindbis virus. In kind it is functional, organism-based.
For another series, the system named is Influenza B virus. Nature of the series: Antiviral activity against influenza B virus. In kind it is functional, organism-based.
Series [7] addresses Human immunodeficiency virus type 1 reverse transcriptase (Human immunodeficiency virus 1, UniProt Q72547). Nature of the series: Non-competitive inhibition of wild type HIV1 reverse transcriptase p66/p51 after 30 mins by liquid scintillation counting.

Activity calls are given as the source filed them. The calls are words filed in the database; no cut-off is given here.

One may read the EC50 as the concentration giving half of the maximal effect. The term CC50 denotes the concentration that lowers cell viability or growth by half. The low end stands for harm at low concentration, the high end for better tolerance by the cells. What is called Ki is a dissociation constant, usually derived from enzyme kinetics or from competition with a known ligand. Low values mean higher affinity, high ones lower affinity.

For `Cc1ccc(OCCn2ccc(=O)n(Cc3ccccc3)c2=O)cc1C`, the result (in the series with Human respirovirus 3; in series [1]; with Human alphaherpesvirus 1; in the series with Punta Toro virus; in the series with Feline coronavirus; in the series with Human alphaherpesvirus 3) was inactive. The result (with Influenza A virus [3]; in series [4]; in the series on Vaccinia virus; in series [5]; with Human alphaherpesvirus 2; in the series with Coxsackievirus B4) was inactive. The outcome with Influenza A virus [6], in the series on Sindbis virus and in the series with Influenza B virus was inactive. The EC50 in series [2] was over 60 µM. This compound came in with a cytotoxic concentration (CC50) in the series on MT4 of 60 µM. In addition, the Ki in series [7] is over 100 µM.
On to `Cc1ccc(OCCn2ccc(=O)n(Cc3c(C)cc(C)cc3C)c2=O)cc1`, for which the result (in the series with Human respirovirus 3; in [1]; with Human alphaherpesvirus 1; in the series with Punta Toro virus; in the series on Feline coronavirus; in the series on Human alphaherpesvirus 3) was inactive. For the same compound, the outcome (in the series on Influenza A virus [3]; in series [4]; in the series with Vaccinia virus; in series [5]; in the series on Human alphaherpesvirus 2; in the series with Coxsackievirus B4) was inactive. In addition, the result in the series on Influenza A virus [6], in the series on Sindbis virus and with Influenza B virus was inactive. Further, the EC50 in [2] was over 133 µM. Besides, the 50% cytotoxic concentration (CC50) with MT4 was determined as 133 µM. In [7], this compound registered a Ki of over 100 µM.
In the case of `O=c1ccn(CCOc2ccc(Cl)cc2)c(=O)n1Cc1ccccc1`, the result (in the series on Human respirovirus 3; in series [1]; in the series with Human alphaherpesvirus 1; in the series with Punta Toro virus; in the series with Feline coronavirus; in the series with Human alphaherpesvirus 3) was inactive. Besides, the result (with Influenza A virus [3]; in series [4]; with Vaccinia virus; in series [5]; with Human alphaherpesvirus 2; in the series with Coxsackievirus B4) was inactive. Further, the outcome in the series on Influenza A virus [6], in the series with Sindbis virus and in the series with Influenza B virus was inactive. In addition, the EC50 in [2] was over 36 µM. For the same compound, it took 36 µM to reach half-maximal cytotoxicity in the series on MT4 (CC50). For the same compound, the Ki in series [7] was 22 µM.
On to `Cc1ccc(OCCn2c(=O)n(Cc3ccccc3)c(=O)c3ccccc32)cc1`, for which the result (in the series on Human respirovirus 3; in series [1]; with Human alphaherpesvirus 1; in the series on Punta Toro virus; in the series with Feline coronavirus; with Human alphaherpesvirus 3) was inactive. Further, the result (in the series with Influenza A virus [3]; in [4]; with Vaccinia virus; in series [5]; with Human alphaherpesvirus 2; with Coxsackievirus B4) was inactive. Besides, the result in the series on Influenza A virus [6], in the series with Sindbis virus and with Influenza B virus was inactive. Further, the EC50 in series [2] is over 25 µM. The same compound yielded a CC50 in the series on MT4 of 25 µM. The compound further showed a Ki in [7] of 1 µM.
`O=c1ccn(CCOc2ccc3ccccc3c2)c(=O)n1Cc1ccccc1`: the outcome (with Human respirovirus 3; in [1]; in the series with Human alphaherpesvirus 1; with Punta Toro virus; in the series with Feline coronavirus; in the series with Human alphaherpesvirus 3) was inactive. For the same compound, the outcome (in the series on Influenza A virus [3]; in series [4]; in the series with Vaccinia virus; in series [5]; in the series with Human alphaherpesvirus 2; in the series with Coxsackievirus B4) was inactive. Moreover, the result in the series with Influenza A virus [6], in the series on Sindbis virus and with Influenza B virus was inactive. Besides, in [2], the EC50 was over 37 µM. The compound further gave a CC50 with MT4 of 37 µM. The compound also came in with a Ki in series [7] of 1 µM.
In the case of `CC(C)(C)c1ccc(OCCn2ccc(=O)n(Cc3ccccc3)c2=O)cc1`, the outcome (with Human respirovirus 3; in series [1]; in the series on Human alphaherpesvirus 1; in the series on Punta Toro virus; with Feline coronavirus; with Human alphaherpesvirus 3) was inactive. Also, the outcome (in the series on Influenza A virus [3]; in series [4]; in the series with Vaccinia virus; in series [5]; in the series with Human alphaherpesvirus 2; in the series on Coxsackievirus B4) was inactive. Moreover, the result in the series on Influenza A virus [6], in the series with Sindbis virus and in the series with Influenza B virus was inactive. Further, the EC50 in [2] was over 63 µM. This compound had a CC50 in the series on MT4 of 63 µM. The compound further showed a Ki in series [7] of 15 µM.
For the compound `Cc1ccc(OCCn2cc(C)c(=O)n(Cc3ccccc3)c2=O)cc1`, the outcome (with Human respirovirus 3; in series [1]; in the series with Human alphaherpesvirus 1; in the series with Punta Toro virus; in the series on Feline coronavirus; with Human alphaherpesvirus 3) was inactive. The outcome (in the series on Influenza A virus [3]; in series [4]; in the series on Vaccinia virus; in [5]; with Human alphaherpesvirus 2; in the series with Coxsackievirus B4) was inactive. Moreover, the outcome in the series on Influenza A virus [6], in the series on Sindbis virus and in the series on Influenza B virus was inactive. For the same compound, the half-maximal effective concentration (EC50) in [2] is over 356 µM. The compound further yielded a CC50 with MT4 of over 356 µM. The compound further yielded a Ki in series [7] of 1 µM.
Take `Cc1ccccc1OCCn1ccc(=O)n(Cc2ccccc2)c1=O`: the outcome (in the series on Human respirovirus 3; in [1]; in the series with Human alphaherpesvirus 1; with Punta Toro virus; in the series with Feline coronavirus; in the series on Human alphaherpesvirus 3) was inactive. Besides, the outcome (in the series with Influenza A virus [3]; in series [4]; with Vaccinia virus; in series [5]; in the series with Human alphaherpesvirus 2; in the series on Coxsackievirus B4) was inactive. For the same compound, the outcome in the series on Influenza A virus [6], in the series with Sindbis virus and with Influenza B virus was inactive. Moreover, the EC50 in [2] is over 117 µM. In the series on MT4, it took 117 µM to reach half-maximal cytotoxicity (CC50). This compound also registered a Ki in [7] of over 100 µM.
On to `Cc1ccc(Cn2c(=O)ccn(CCOc3ccc(C)cc3)c2=O)cc1`, for which the result (with Human respirovirus 3; in series [1]; in the series on Human alphaherpesvirus 1; with Punta Toro virus; with Feline coronavirus; with Human alphaherpesvirus 3) was inactive. Besides, the outcome (with Influenza A virus [3]; in series [4]; in the series on Vaccinia virus; in [5]; with Human alphaherpesvirus 2; in the series on Coxsackievirus B4) was inactive. Moreover, the result with Influenza A virus [6], with Sindbis virus and with Influenza B virus was inactive. The EC50 in [2] is over 250 µM. Further, the half-maximal cytotoxic concentration (CC50) in the series on MT4 came to 250 µM. The compound further gave a Ki in series [7] of 47 µM.
Turning to `Cc1ccc(OCCn2ccc(=O)n(CCc3ccccc3)c2=O)cc1`, the outcome (with Human respirovirus 3; in [1]; in the series on Human alphaherpesvirus 1; in the series on Punta Toro virus; in the series with Feline coronavirus; in the series with Human alphaherpesvirus 3) was inactive. In addition, the outcome (with Influenza A virus [3]; in series [4]; with Vaccinia virus; in [5]; in the series with Human alphaherpesvirus 2; in the series on Coxsackievirus B4) was inactive. The outcome in the series with Influenza A virus [6], with Sindbis virus and with Influenza B virus was inactive. Besides, the EC50 in [2] was over 129 µM. Besides, the CC50 with MT4 worked out at 129 µM. The affinity in series [7], expressed as Ki, was 6.5 µM.
For `Cc1ccnc2c1NC(=O)c1cccnc1N2C1CC1` [NEVIRAPINE], the EC50 in series [2] was 0.048 µM. This compound came in with a CC50 in the series with MT4 of over 4 µM.
